Drawing on ChEMBL document CHEMBL1153310, “New prostaglandin derivative for glaucoma treatment” (Bioorg Med Chem Lett, 2009), this text covers Activity and AUC for 3 compounds.

Data set [1] deals with Oryctolagus cuniculus. Put plainly: Reduction in intraocular pressure in carbomer-induced glaucoma in pigmented rabbit at 0.005%, topical administration continuously for 5 days relative to latanoprost. In kind it is functional, Eye. Details: scale not given: the % may be the effect or the level left. The procedure, abridged:
(§1)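 Glaucoma induced by carbomer injection into the anterior chamber; IOP checked every 30 min over the first 3 h, then at least three times daily until stabilized at high levels. Drug instilled topically, once (single-dose) or daily for 5 days (repeated). IOP measured by Tono-Pen tonometer; single-dose readings at 30, 60, 120 and 240 min; AUC in mm Hg h.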

For data set [2], the system named is Oryctolagus cuniculus. The data set is described as follows: Increase in glutathione levels in aqueous humor of normotensive pigmented rabbit at 0.005%, topical administration. The data set is classed as functional, Aqueous humor of eyeball. The procedure, abridged:
(§2)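 Normotensive rabbits given a single topical instillation at one of three dose levels. Aqueous humour centrifuged at 100.000g, 4 °C for 30 min. Supernatant diluted in phosphate-EDTA buffer and reacted with o-phthaldialdehyde (1 mg/ml) for 15 min at room temperature. Fluorescence read at ex 350/em 420 nm, calibrated with a GSH standard curve.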

Data set [3] concerns Oryctolagus cuniculus. The data set is described as follows: Increase in glutathione levels in aqueous humor of normotensive pigmented rabbit at 0.008%, topical administration. In kind it is functional, Aqueous humor of eyeball. Put shortly:
as §2

Data set [4] has as its system Oryctolagus cuniculus. The data set is described as follows: Increase in glutathione levels in aqueous humor of normotensive pigmented rabbit at 0.01%, topical administration. The data set is classed as functional, Aqueous humor of eyeball. Put shortly: as §2
Data set [5] relates to Oryctolagus cuniculus. The data set is described as follows: Increase in glutathione levels in aqueous humor of carbomer-induced glaucomatous pigmented rabbit at 0.005%, topical administration continuously for 5 days by fluorimetry. The data set is classed as functional, Aqueous humor of eyeball. The procedure, abridged:
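Carbomer-glaucomatous rabbits given daily topical 0.005% instillation for 5 days. Aqueous humour centrifuged at 100.000g, 4 °C for 30 min. Supernatant diluted in phosphate-EDTA buffer and reacted with o-phthaldialdehyde (1 mg/ml) for 15 min at room temperature. Fluorescence read at ex 350/em 420 nm against a GSH standard curve, in pmol/ml.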

Data set [6] relates to Oryctolagus cuniculus. The data set is described as follows: Increase in cGMP levels in aqueous humor of carbomer-induced glaucomatous pigmented rabbit at 0.005%, topical administration continuously for 5 days by radioimmunoassay. In kind it is functional, Aqueous humor of eyeball. The procedure, abridged:
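Aqueous humour taken after 5 days of daily topical instillation at 0.005%. Samples treated with 10% trichloroacetic acid and centrifuged. TCA extracted with 0.5 M tri-n-octylamine in 1,1,2-trichloro-1,2,2-trifluoroethane. cGMP quantified by radioimmunoassay using labelled cGMP.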

The species named for data set [7] is Oryctolagus cuniculus. Put plainly: Toxicity in New Zealand albino rabbit assessed as tolerability at 0.005% by Draize test. In kind it is organism-based. The settings on record: in vivo. Put shortly:
(§3)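 Ocular tolerability scored by Draize test in New Zealand albino rabbits at three concentrations, compared with placebo.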

For data set [8], the species on record is Oryctolagus cuniculus. The data set is described as follows: Toxicity in New Zealand albino rabbit assessed as tolerability at 0.008% by Draize test. To be noted: in vivo. In kind it is organism-based. The procedure, abridged: as §3
The species entered for data set [9] is Oryctolagus cuniculus. Put plainly: Toxicity in New Zealand albino rabbit assessed as tolerability at 0.01% by Draize test. The data set is classed as organism-based. The settings on record: in vivo. The procedure, abridged:
as §3

For data set [10], the system named is Oryctolagus cuniculus. The data set is described as follows: Effect on intraocular pressure in carbomer-induced glaucoma in New Zealand albino rabbit assessed as AUC at 0.005%, topical administration measured after 4 hrs. Also on record: time < 4 hr. The settings on record: Eye. In kind it is functional, organism-based. Put shortly: as §1
For data set [11], the system named is Oryctolagus cuniculus. Put plainly: Effect on intraocular pressure in carbomer-induced glaucoma in pigmented rabbit assessed as AUC at 0.005%, topical administration continuously for 5 days. The data set is classed as functional, organism-based. To be noted: Eye. The procedure, abridged:
as §1

Data set [12] concerns Oryctolagus cuniculus. The data set is described as follows: Reduction in intraocular pressure in carbomer-induced glaucoma in pigmented rabbit at 0.005%, single topical administration measured over 4 hrs relative to latanoprost. Details: scale not given: the % may be the effect or the level left.
The subject of data set [13] is Oryctolagus cuniculus. Put plainly: Effect on intraocular pressure in carbomer-induced glaucoma in pigmented rabbit assessed as AUC at 0.005%, single topical administration measured over 4 hrs by tonometry. To be noted: Eye.
Data set [14] concerns Oryctolagus cuniculus. The data set is described as follows: Reduction in intraocular pressure in carbomer-induced glaucoma in albino rabbit at 0.005%, topical administration measured after 30 mins. In kind it is functional, Eye. Put shortly:
as §1

For data set [15], the system named is Oryctolagus cuniculus. Put plainly: Reduction in intraocular pressure in carbomer-induced glaucoma in albino rabbit at 0.005%, topical administration measured after 60 mins. In kind it is functional, Eye. Put shortly: as §1
Data set [16] relates to Oryctolagus cuniculus. The data set is described as follows: Reduction in intraocular pressure in carbomer-induced glaucoma in albino rabbit at 0.005%, topical administration measured after 120 mins. The data set is classed as functional, Eye. The procedure, abridged:
as §1

Data set [17] relates to Oryctolagus cuniculus. Put plainly: Reduction in intraocular pressure in carbomer-induced glaucoma in albino rabbit at 0.005%, topical administration continuously measured after […]. In kind it is functional, Eye. Put shortly:
as §1

The subject of data set [18] is Oryctolagus cuniculus. Put plainly: Reduction in intraocular pressure in carbomer-induced glaucoma in albino rabbit at 0.005%, topical administration measured after 240 mins. In kind it is functional, Eye. The procedure, abridged: as §1
Data set [19] relates to Oryctolagus cuniculus. Put plainly: Reduction in intraocular pressure in carbomer-induced glaucoma in pigmented rabbit at 0.005%, topical administration measured after 30 mins. In kind it is functional, Eye. Put shortly:
as §1

Data set [20] deals with Oryctolagus cuniculus. The data set is described as follows: Reduction in intraocular pressure in carbomer-induced glaucoma in pigmented rabbit at 0.005%, topical administration measured after 60 mins. In kind it is functional, Eye. The procedure, abridged: as §1
Data set [21] concerns Oryctolagus cuniculus. The data set is described as follows: Reduction in intraocular pressure in carbomer-induced glaucoma in pigmented rabbit at 0.005%, topical administration measured after 120 mins. In kind it is functional, Eye. The procedure, abridged: as §1
Data set [22] has as its system Oryctolagus cuniculus. The data set is described as follows: Reduction in intraocular pressure in carbomer-induced glaucoma in pigmented rabbit at 0.005%, topical administration measured after 240 mins. The data set is classed as functional, Eye. The procedure, abridged:
as §1

In data set [23] the test system is Oryctolagus cuniculus. The data set is described as follows: Reduction in intraocular pressure in carbomer-induced glaucoma in pigmented rabbit at 0.005%, topical administration for 1 day. In kind it is functional, Eye. Put shortly: as §1
In data set [24] the test system is Oryctolagus cuniculus. The data set is described as follows: Reduction in intraocular pressure in carbomer-induced glaucoma in pigmented rabbit at 0.005%, topical administration continuously for 2 days. The data set is classed as functional, Eye. The procedure, abridged:
as §1

Data set [25] relates to Oryctolagus cuniculus. Put plainly: Reduction in intraocular pressure in carbomer-induced glaucoma in pigmented rabbit at 0.005%, topical administration continuously for 3 days. In kind it is functional, Eye. Put shortly: as §1
Data set [26] relates to Oryctolagus cuniculus. Put plainly: Reduction in intraocular pressure in carbomer-induced glaucoma in pigmented rabbit at 0.005%, topical administration continuously for 4 days. The data set is classed as functional, Eye. The procedure, abridged:
as §1

The subject of data set [27] is Oryctolagus cuniculus. Put plainly: Reduction in intraocular pressure in carbomer-induced glaucoma in pigmented rabbit at 0.005%, topical administration continuously for 5 days. The data set is classed as functional, Eye. The procedure, abridged:
as §1

Molecules are shown by their SMILES.

With `O=C(CCC/C=C\C[C@@H]1[C@@H](CC[C@@H](O)CCc2ccccc2)[C@H](O)C[C@@H]1O)Oc1ccc(-c2cc(=S)ss2)cc1`, the Activity amounted to 27% with Oryctolagus cuniculus [1]; 60.04 pmol/mL in the data set on Oryctolagus cuniculus [2]; 69.83 pmol/mL in the data set with Oryctolagus cuniculus [3]; 82.89 pmol/mL with Oryctolagus cuniculus [4]; 65.27 pmol/mL with Oryctolagus cuniculus [5]; 118 fmol/mL with Oryctolagus cuniculus [6]. In addition, the Activity result is reported as “Non-toxic” in the data set filed under Oryctolagus cuniculus [7], “Non-toxic” in the data set listed under Oryctolagus cuniculus [8], “Non-toxic” in the data set filed under Oryctolagus cuniculus [9] and 30.8% in the data set on Oryctolagus cuniculus [12]. For the same compound, the AUC turned out to be 106 mmHg.hr with Oryctolagus cuniculus [10], 2090 mmHg.hr in the data set on Oryctolagus cuniculus [11] and 75.2 mmHg.hr in the data set with Oryctolagus cuniculus [13].
As for `Oc1ccc(-c2cc(=S)ss2)cc1`, the Activity in the data set with Oryctolagus cuniculus [14] was found to be 29.5 mmHg; in the data set with Oryctolagus cuniculus [15], 28 mmHg; with Oryctolagus cuniculus [16], 26.2 mmHg; with Oryctolagus cuniculus [17], 25 mmHg; in the data set on Oryctolagus cuniculus [18], 25.2 mmHg; with Oryctolagus cuniculus [19], 30 mmHg. Further, the Activity is 29 mmHg in the data set with Oryctolagus cuniculus [20]; 26 mmHg with Oryctolagus cuniculus [21]; 23.5 mmHg with Oryctolagus cuniculus [22]; 26.7 mmHg in the data set on Oryctolagus cuniculus [23]; 26 mmHg in the data set with Oryctolagus cuniculus [24]; 23 mmHg with Oryctolagus cuniculus [25]. Moreover, the Activity was 22.2 mmHg in the data set on Oryctolagus cuniculus [26]; 22 mmHg with Oryctolagus cuniculus [27]; 58.3 pmol/mL with Oryctolagus cuniculus [2]; 60.4 pmol/mL with Oryctolagus cuniculus [5]; 122 fmol/mL in the data set with Oryctolagus cuniculus [6].
As for `CC(C)OC(=O)CCC/C=C\C[C@@H]1[C@@H](CC[C@@H](O)CCc2ccccc2)[C@H](O)C[C@@H]1O` [LATANOPROST], the Activity came out at 38.7 pmol/mL with Oryctolagus cuniculus [2], 36.44 pmol/mL in the data set with Oryctolagus cuniculus [5] and 71.8 fmol/mL in the data set with Oryctolagus cuniculus [6]. Moreover, the AUC was found to be 119 mmHg.hr with Oryctolagus cuniculus [10], 2660 mmHg.hr in the data set on Oryctolagus cuniculus [11] and 109 mmHg.hr with Oryctolagus cuniculus [13].
